Test results: ChEMBL document CHEMBL2157989, “Synthesis and biological evaluation of antibody conjugates of phosphate prodrugs of cytotoxic DNA alkylators for the targeted treatment of cancer” (J Med Chem, 2012)
≈ marks a conversion by molar mass, not a printed value.

Key:
[1] = Solubility of the compound in 100% buffer at pH 7 at 1.5 mg sonicated for 45 mins followed by centrifugation for 45 mins by UV/Vis spectroscopy; type: physicochemical
[2] = Solubility of the compound in 5% DMA and 95% buffer at pH 7 at 1.5 mg sonicated for 45 mins followed by centrifugation for 45 mins by UV/Vis spectroscopy; type: physicochemical
In short: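 For buffers with 5% or less DMA, a 50 mM stock of compound in DMA is diluted 20–100 times into pH 7.0 buffer. It is then sonicated for 45 min and centrifuged at 1400g for 45 min. Supernatant is quantified by UV/vis at 340 nm, with ε of 41500 (DC1–SR₂ compounds) or 34500 M⁻¹ cm⁻¹ (phosphate prodrugs).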

[3] = Solubility of the compound in 10% DMA and 90% buffer at pH 7 at 1.5 mg sonicated for 45 mins followed by centrifugation for 45 mins by UV/Vis spectroscopy; type: physicochemical
In short: (§1)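 About 1.5 mg of compound is sonicated for 45 min in pH 7.0 buffer containing 10% or 20% DMA, then centrifuged at 1400g for 45 min. Supernatant concentration is read by UV/vis at 340 nm. ε at pH 7.0 is 41500 M⁻¹ cm⁻¹ for DC1–SR₂ compounds and 34500 M⁻¹ cm⁻¹ for phosphate prodrugs.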

[4] = Solubility of the compound in 20% DMA and 80% buffer at pH 7 at 1.5 mg sonicated for 45 mins followed by centrifugation for 45 mins by UV/Vis spectroscopy; type: physicochemical; in short: as §1
Ramos = assay: Cytotoxicity against human Ramos cells assessed as cell survival after 72 hrs by clonogenic assay; type: functional, cell-based
In short: (§2)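 Cells were kept in RPMI 1640 with 10% heat-inactivated FBS at 37 °C and 6% CO₂. They were plated at 1000–5000 cells/well and exposed to 0–3 nM test agent for 72 h. Medium was then replaced and colonies grew for 7–10 days in total after plating. Colonies were fixed and stained with 0.2% crystal violet in 10% formalin/PBS, then counted. Surviving fraction = colonies in treated wells / colonies in control wells; IC₅₀ was taken from this.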

[5] = Cytotoxicity against human NAMALWA cells assessed as cell survival after 72 hrs by clonogenic assay; type: functional, cell-based; settings: NAMALVA; in short: as §2
HL-60 = assay: Cytotoxicity against human HL60 cells assessed as cell survival after 72 hrs by clonogenic assay; type: functional, cell-based; settings: HL-60, 72 h; in short: as §2
COLO 205 = assay: Cytotoxicity against human COLO205 cells assessed as cell survival after 72 hrs by clonogenic assay; type: functional, cell-based; settings: COLO 205, 72 h; in short: as §2
[6] = Solubility in water at 1.5 mg sonicated for 45 mins followed by centrifugation for 45 mins by UV/Vis spectroscopy; type: physicochemical; settings: 0.75 h
In short: (§3)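 Solid compound (~1.5 mg) in the stated solvent was sonicated 45 min, then centrifuged at 1400g for 45 min. The supernatant concentration was read by UV/vis at 340 nm, using ε = 41500 M⁻¹ cm⁻¹ for the free phenols and 34500 M⁻¹ cm⁻¹ for the phosphate prodrugs (pH 7.0 values).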

[7] = Solubility in toluene at 1.5 mg sonicated for 45 mins followed by centrifugation for 45 mins by UV/Vis spectroscopy; type: physicochemical; settings: 0.75 h; in short: as §3
[8] = Solubility in ethyl acetate at 1.5 mg sonicated for 45 mins followed by centrifugation for 45 mins by UV/Vis spectroscopy; type: physicochemical; settings: 0.75 h; in short: as §3
[9] = Solubility in hexane at 1.5 mg sonicated for 45 mins followed by centrifugation for 45 mins by UV/Vis spectroscopy; type: physicochemical; settings: 0.75 h; in short: as §3
[10] = Solubility in chloroform at 1.5 mg sonicated for 45 mins followed by centrifugation for 45 mins by UV/Vis spectroscopy; type: physicochemical; settings: 0.75 h; in short: as §3
[11] = Solubility in dichloromethane at 1.5 mg sonicated for 45 mins followed by centrifugation for 45 mins by UV/Vis spectroscopy; type: physicochemical; settings: 0.75 h
[12] = Solubility in ethanol at 1.5 mg sonicated for 45 mins followed by centrifugation for 45 mins by UV/Vis spectroscopy; type: physicochemical; settings: 0.75 h; in short: as §3
[13] = Solubility in methanol at 1.5 mg sonicated for 45 mins followed by centrifugation for 45 mins by UV/Vis spectroscopy; type: physicochemical; settings: 0.75 h; in short: as §3
[14] = Solubility in DMSO at 1.5 mg sonicated for 45 mins followed by centrifugation for 45 mins by UV/Vis spectroscopy; type: physicochemical; settings: 0.75 h; in short: as §3
[15] = Solubility in DMA at 1.5 mg sonicated for 45 mins followed by centrifugation for 45 mins by UV/Vis spectroscopy; type: physicochemical; settings: 0.75 h; in short: as §3
[16] = Solubility in DMF at 1.5 mg sonicated for 45 mins followed by centrifugation for 45 mins by UV/Vis spectroscopy; type: physicochemical; settings: 0.75 h; in short: as §3
[17] = Solubility in THF at 1.5 mg sonicated for 45 mins followed by centrifugation for 45 mins by UV/Vis spectroscopy; type: physicochemical; settings: 0.75 h
[18] = Solubility in dioxane at 1.5 mg sonicated for 45 mins followed by centrifugation for 45 mins by UV/Vis spectroscopy; type: physicochemical; settings: 0.75 h
[19] = Solubility in acetone at 1.5 mg sonicated for 45 mins followed by centrifugation for 45 mins by UV/Vis spectroscopy; type: physicochemical; settings: 0.75 h

SMILES	solubility at 0.75 h [1] [µM]	solubility at 0.75 h [2] [µM]	solubility at 0.75 h [3] [µM]	solubility at 0.75 h [4] [µM]	IC50 (Ramos) [nM]	IC50 [5] [nM]	IC50 (HL-60) [nM]	IC50 (COLO 205) [nM]	solubility [6]	solubility [7]	solubility [8]	solubility [9]	solubility [10]	solubility [11]	solubility [12]	solubility [13]	solubility [14]	solubility [15]	solubility [16]	solubility [17]	also measured
CSSCCC(=O)Nc1ccc2[nH]c(C(=O)Nc3ccc4[nH]c(C(=O)N5C[C@@H](CCl)c6c5cc(O)c5ccccc65)cc4c3)cc2c1	< 0.1	< 1	1 (≈ 0.684 µg/mL)	3 (≈ 2.05 µg/mL)	0.022	0.01	0.032	0.25	Insoluble	Insoluble	Insoluble	Insoluble	Insoluble	Insoluble	Insoluble	Insoluble	soluble	soluble	soluble	soluble	solubility [18]: soluble; solubility [19]: soluble
CSSC(C)(C)CCC(=O)Nc1ccc2[nH]c(C(=O)Nc3ccc4[nH]c(C(=O)N5C[C@@H](CCl)c6c5cc(O)c5ccccc65)cc4c3)cc2c1	< 0.1	< 1	1 (≈ 0.726 µg/mL)	3 (≈ 2.18 µg/mL)	0.018	0.021	0.025	0.22	Insoluble	Insoluble	Insoluble	Insoluble	Insoluble	Insoluble	Insoluble	Insoluble	soluble	soluble	soluble	soluble	solubility [18]: soluble; solubility [19]: soluble
